What was measured:
Mus musculus [1] = test: Anticonvulsant activity against Subcutaneous pentylenetetrazole test at dose 300 mg/kg at 4 hr; format: functional
In short: (§1)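 Phase I mouse screen. Compound was suspended in 30% polyethylene glycol 400 and given by intraperitoneal injection at 30, 100, 300 or 600 mg/kg. Testing was at 30 min and 4 h (maximal electroshock or subcutaneous pentylenetetrazol), with rotorod toxicity scored alongside. Scored as animals protected/tested; toxicity was flagged at the 0.5 h or 4 h check.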

Mus musculus [2] = test: Anticonvulsant activity against neurologic toxicity test at dose 300 mg/kg at 0.5 hr; format: organism-based; design: dose 300 mg/kg; settings: in vivo
In short: (§2)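 Mice got the compound as a suspension in 30% polyethylene glycol 400 by ip injection (30, 100, 300, 600 mg/kg) 30 min or 4 h before the rotorod neurological toxicity test. The value is the number of animals showing toxicity over the number tested.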

Mus musculus [3] = test: Anticonvulsant activity against neurologic toxicity test at dose 600 mg/kg at 0.5 hr; format: organism-based; design: dose 600 mg/kg; settings: in vivo; in short: as §2
Mus musculus [4] = test: Anticonvulsant activity against neurologic toxicity test at dose 300 mg/kg at 4 hr; format: organism-based; design: dose 300 mg/kg; settings: in vivo; in short: as §2
Mus musculus [5] = test: Anticonvulsant activity against Subcutaneous pentylenetetrazole test at dose 600 mg/kg at 4 hr; format: functional; in short: as §1
Mus musculus [6] = test: Anticonvulsant activity against Maximal electroshock seizure at dose 600 mg/kg at 4 hr; format: functional; in short: as §1
Mus musculus [7] = test: Anticonvulsant activity against Subcutaneous pentylenetetrazole test at dose 300 mg/kg at 0.5 hr; format: functional; in short: as §1
Mus musculus [8] = test: Anticonvulsant activity against Maximal electroshock seizure at dose 600 mg/kg at 0.5 hr; format: functional; in short: as §1
Mus musculus [9] = test: Anticonvulsant activity against Maximal electroshock seizure at dose 300 mg/kg at 4 hr; format: functional; in short: as §1
Mus musculus [10] = test: Anticonvulsant activity against Maximal electroshock seizure at dose 300 mg/kg at 0.5 hr; format: functional; in short: as §1
Mus musculus [11] = test: Anticonvulsant activity against Subcutaneous pentylenetetrazole test at dose 600 mg/kg at 0.5 hr; format: functional; in short: as §1
Mus musculus [12] = test: Anticonvulsant activity against neurologic toxicity test at dose 600 mg/kg at 4 hr; format: organism-based; design: dose 600 mg/kg; settings: in vivo; in short: as §2
Mus musculus [13] = test: Anticonvulsant activity against Maximal electroshock seizure at dose 300 mg/kg at 0.5 hr; toxic; format: ADME, organism-based; design: dose 300 mg/kg; settings: in vivo; in short: as §1
Mus musculus [14] = test: Anticonvulsant activity against Maximal electroshock seizure at dose 300 mg/kg at 4 hr; toxic; format: ADME, organism-based; design: dose 300 mg/kg; settings: in vivo; in short: as §1
Mus musculus [15] = test: Phase II qualification against administered subcutaneously was reported.; format: functional; settings: sc
In short: (§3)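 Mice were used. scMet ED50 and rotorod TD50 came from groups of 6–12 mice dosed over a range until at least three points fell within 10–90% protection or minimal neurotoxicity. Both were read at the time of peak effect, 0.5 h. ED50, TD50 and 95% confidence intervals were obtained from a plot by the Litchfield–Wilcoxon method. PI = TD50/ED50.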

[16] = Phase II qualification against neurotoxicity administered subcutaneously was reported.; format: toxicity, organism-based; settings: mouse, in vivo, sc; in short: as §3
Mus musculus [17] = test: Anticonvulsant activity against Bicucullin (3.75 mg/kg) induced tonic seizure at dose 300 mg/kg subcutaneously at pretreatment time of 30 min.; format: functional; settings: route subcutaneous
In short: (§4)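 CF1 mice (Sprague–Dawley) were given the compound sc in 30% polyethylene glycol 400, with vehicle-injected controls. After the stated pretreatment interval, at the time of peak effect, bicuculline 3.75 mg/kg was injected sc; this dose gives clonic and tonic seizures and death in all controls. Clonic seizure = at least one 5-s clonic spasm episode. Tonic seizure = hindlimb flexion then extension. Scored as mice protected/tested plus mean ± SD onset, minutes.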

Mus musculus [18] = test: Anticonvulsant activity against Bicucullin (3.75 mg/kg) induced death at dose 300 mg/kg subcutaneously at pretreatment time of 30 min.; format: ADME, organism-based; design: dose 300 mg/kg, route subcutaneous; settings: in vivo, sc
[19] = Protective index is the ratio of TD50 to that of ED50; format: ADME; settings: read-out: Protective index; in short: as §3
Mus musculus [20] = test: Anticonvulsant activity against Bicucullin (3.75 mg/kg) induced clonic seizure at dose 300 mg/kg subcutaneously at pretreatment time of 30 min.; format: functional; settings: route subcutaneous; in short: as §4
Mus musculus [21] = test: Anticonvulsant activity against Bicucullin (3.75 mg/kg) induced death at dose 200 mg/kg subcutaneously at pretreatment time of 30 min.; format: ADME, organism-based; design: dose 200 mg/kg, route subcutaneous; settings: in vivo, sc
Mus musculus [22] = test: Anticonvulsant activity against Bicucullin (3.75 mg/kg) induced tonic seizure at dose 200 mg/kg subcutaneously at pretreatment time of 15 min.; format: functional; settings: route subcutaneous, in the assay text read “pretreatment time of 30 min” for “pretreatment time of 15 min”; in short: as §4
Mus musculus [23] = test: Anticonvulsant activity against Bicucullin (3.75 mg/kg) induced clonic seizure at dose 200 mg/kg subcutaneously at pretreatment time of 30 min.; format: functional; settings: route subcutaneous; in short: as §4
Mus musculus [24] = test: Anticonvulsant activity against Bicucullin (3.75 mg/kg) induced tonic seizure at dose 150 mg/kg subcutaneously at pretreatment time of 15 min.; format: functional; settings: route subcutaneous; in short: as §4
[25] = Phase V qualification against neurotoxicity administered subcutaneously at a dose (3.2 mg/kg) was reported.; format: toxicity, organism-based; settings: mouse, in vivo, sc
Mus musculus [26] = test: Phase V qualification against antipicrotoxin activity administered subcutaneously at 3.2 mg/kg; format: functional; settings: sc, route subcutaneous
Mus musculus [27] = test: Anticonvulsant activity against Bicucullin (3.75 mg/kg) induced tonic seizure at dose 150 mg/kg subcutaneously at pretreatment time of 30 min.; format: functional; settings: route subcutaneous; in short: as §4
Mus musculus [28] = test: Anticonvulsant activity against Bicucullin (3.75 mg/kg) induced clonic seizure at dose 150 mg/kg subcutaneously at pretreatment time of 15 min.; format: functional; settings: route subcutaneous; in short: as §4
Mus musculus [29] = test: Anticonvulsant activity against Bicucullin (3.75 mg/kg) induced clonic seizure at dose 150 mg/kg subcutaneously at pretreatment time of 30 min.; format: functional; settings: route subcutaneous; in short: as §4
Mus musculus [30] = test: Anticonvulsant activity against Bicucullin (3.75 mg/kg) induced death at dose 150 mg/kg subcutaneously at pretreatment time of 15 min.; format: ADME, organism-based; design: dose 150 mg/kg, route subcutaneous; settings: in vivo, sc
Mus musculus [31] = test: Anticonvulsant activity against picrotoxin (4.0 mg/kg) induced clonic seizures at 180 mg/kg subcutaneous dose 15 min pretreatment; format: functional
Mus musculus [32] = test: Anticonvulsant activity against Bicucullin (3.75 mg/kg) induced death at dose 150 mg/kg subcutaneously at pretreatment time of 30 min.; format: ADME, organism-based; design: dose 150 mg/kg, route subcutaneous; settings: in vivo, sc
Mus musculus [33] = test: Anticonvulsant activity against Bicucullin (3.75 mg/kg) induced tonic seizure at dose 360 mg/kg subcutaneously at pretreatment time of 15 min.; format: functional; settings: route subcutaneous; in short: as §4
Mus musculus [34] = organism: Mus musculus; test: animal or person; settings: sc
Mus musculus [35] = test: Anticonvulsant activity against Bicucullin (3.75 mg/kg) induced clonic seizure at dose 400 mg/kg subcutaneously at pretreatment time of 15 min.; format: functional; settings: route subcutaneous; in short: as §4
Mus musculus [36] = test: Anticonvulsant activity against Bicucullin (3.75 mg/kg) induced tonic seizure at dose 400 mg/kg subcutaneously at pretreatment time of 15 min.; format: functional; settings: route subcutaneous; in short: as §4
Mus musculus [37] = test: Anticonvulsant activity against Bicucullin (3.75 mg/kg) induced death at dose 400 mg/kg subcutaneously at pretreatment time of 15 min.; format: ADME, organism-based; design: dose 400 mg/kg, route subcutaneous; settings: in vivo, sc
Mus musculus [38] = test: Anticonvulsant activity against Bicucullin (3.75 mg/kg) induced clonic seizure at dose 360 mg/kg subcutaneously at pretreatment time of 15 min.; format: functional; settings: route subcutaneous; in short: as §4
Mus musculus [39] = test: Anticonvulsant activity against picrotoxin (4.0 mg/kg) induced clonic seizures at 400 mg/kg subcutaneous dose 15 min pretreatment; format: functional

Structure (SMILES) | No. protected/tested (Mus musculus [1]) | No. toxicity/tested (Mus musculus [2]) | No. toxicity/tested (Mus musculus [3]) | No. toxicity/tested (Mus musculus [4]) | No. protected/tested (Mus musculus [5]) | No. protected/tested (Mus musculus [6]) | No. protected/tested (Mus musculus [7]) | No. protected/tested (Mus musculus [8]) | No. protected/tested (Mus musculus [9]) | No. protected/tested (Mus musculus [10]) | No. protected/tested (Mus musculus [11]) | No. toxicity/tested (Mus musculus [12]) | No. protected/tested (Mus musculus [13]) | further results
O=C(O)C1(C(=O)O)CCC2(CCCCC2)C1 | 0 | 0 | 0 | 0 | 0 | 0 | 0 | 0 | 0 | 0 | 1 | 2 |  | 
O=C(O)CC1CCC2(CCCCCC2)C1 (stereo unspecified) | 0 | 3 | 4 | 0 | 1 | 0 | 1 | 1 |  |  | 1 | 0 | 1 | No. protected/tested (Mus musculus [14]): 0
O=C(O)C1(C(=O)O)CCC2(CCCCCC2)C1 | 0 | 0 | 3 | 0 | 0 | 0 | 1 | 0 |  | 0 | 1 | 2 |  | ED50 (Mus musculus [15]): 194 mg/kg; TD50 [16]: 275 mg/kg; Average onset (Mus musculus [17]): 12 min; No. protected/tested (Mus musculus [14]): 0; Average onset (Mus musculus [18]): 13 min; selectivity ratio [19]: 1.4; Average onset (Mus musculus [20]): 9 min
O=C(O)C1CCC2(CCCCC2)C1 (stereo unspecified) | 0 | 3 | 4 | 0 | 0 | 0 | 1 | 0 | 0 |  | 1 | 0 | 1 | Average onset (Mus musculus [21]): 12 min; Average onset (Mus musculus [22]): 11 min; Average onset (Mus musculus [23]): 8 min
O=C([O-])C1CCC2(CCCCCC2)C1.[Na+] (stereo unspecified) | 0 | 0 | 4 | 0 | 0 | 0 | 0 | 0 | 0 | 0 | 1 | 2 |  | 
O=C(O)C1CCC2(CCCCCC2)C1 (stereo unspecified) | 0 | 1 | 4 | 0 | 1 | 0 | 1 | 0 | 0 |  | 1 | 1 | 1 | ED50 (Mus musculus [15]): 83 mg/kg; Average onset (Mus musculus [24]): 10 min; TD50 [25]: 193 mg/kg; ED50 (Mus musculus [26]): 167 mg/kg; Average onset (Mus musculus [27]): 13 min; TD50 [16]: 193 mg/kg; Average onset (Mus musculus [28]): 7 min; Average onset (Mus musculus [29]): 8 min; Average onset (Mus musculus [30]): 10 min; selectivity ratio [19]: 2.3; Average onset (Mus musculus [31]): 21 min; Average onset (Mus musculus [32]): 14 min
CCCC(CCC)C(=O)O [VALPROIC ACID] |  |  |  |  |  |  |  |  |  |  |  |  |  | Average onset (Mus musculus [33]): 11 min; ED50 (Mus musculus [26]): 387 mg/kg; ED50 (Mus musculus [34]): 149 mg/kg; Average onset (Mus musculus [35]): 15 min; Average onset (Mus musculus [36]): 17 min; Average onset (Mus musculus [37]): 18 min; Average onset (Mus musculus [38]): 9 min; Average onset (Mus musculus [39]): 16 min
